Compounds with a hit are over-represented: about 4.5% of the library has one in this group of screens.
p97 inhibitor: blocks human p97 ATPase activity; recombinant p97 ATPase, Kinase-Glo ATP luminescence, 3 h; AID 1481; P55072; hit rate 0.42% among 220,000; inhibition, % at 8 µM; in the data active = inhibition above about 15%;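 also: 0% = DMSO vehicle and 100% = wells lacking enzyme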
Target sequence (P55072 whole entry, looked up): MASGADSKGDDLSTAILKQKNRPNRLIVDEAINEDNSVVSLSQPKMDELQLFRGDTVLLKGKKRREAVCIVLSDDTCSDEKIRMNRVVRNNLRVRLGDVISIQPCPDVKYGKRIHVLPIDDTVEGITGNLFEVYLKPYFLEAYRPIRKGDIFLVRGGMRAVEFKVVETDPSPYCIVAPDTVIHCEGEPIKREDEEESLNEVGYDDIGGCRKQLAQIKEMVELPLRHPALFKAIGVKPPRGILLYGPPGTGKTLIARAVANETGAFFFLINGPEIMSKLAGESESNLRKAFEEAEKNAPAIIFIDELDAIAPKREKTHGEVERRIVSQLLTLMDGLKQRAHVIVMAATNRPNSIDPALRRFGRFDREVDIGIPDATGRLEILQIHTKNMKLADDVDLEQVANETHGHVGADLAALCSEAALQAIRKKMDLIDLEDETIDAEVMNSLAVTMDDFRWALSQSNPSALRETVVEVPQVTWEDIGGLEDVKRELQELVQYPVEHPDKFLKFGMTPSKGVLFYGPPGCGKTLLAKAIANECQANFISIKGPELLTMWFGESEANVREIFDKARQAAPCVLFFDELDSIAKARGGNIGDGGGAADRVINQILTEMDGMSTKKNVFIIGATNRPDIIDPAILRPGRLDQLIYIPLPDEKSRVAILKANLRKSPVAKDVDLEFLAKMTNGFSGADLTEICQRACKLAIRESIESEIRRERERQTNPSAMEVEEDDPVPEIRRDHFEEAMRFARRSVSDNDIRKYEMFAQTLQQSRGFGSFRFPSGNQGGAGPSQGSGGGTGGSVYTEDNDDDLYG
NS3 helicase inh: HCV NS3 helicase inhibition. NS3 helicase DNA unwinding, Cy5 molecular beacon fluorescence. inhibition, % at 10.9 µM. hit rate 0.56% among 290,000. AID 1800;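 active = inhibition above the mean of all tested compounds plus 3 SD, set per campaign, cut at about 35% in these data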;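 also: 0% = DMSO wells and 100% = thioflavine S control wells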
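test system = hepatitis C virus NS3 helicase domain fragment enzyme | reagent = annealed dual-labelled DNA beacon duplex, ATP-started | times = 1 h at 25 °C | detection = Cy5 fluorescence, 0 and 60 min reads | read-out basis = percent inhibition from t60/t0 fluorescence ratio | control set = DMSO and thioflavine S | replication = one well per compound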
CHOP inhibitor: blocks CHOP induction under ER stress | CHO-K1 CHOP-promoter luciferase, tunicamycin-induced, 15-18 h | hit rate 3.8% among 220,000 | inhibition, % at 10 µM | AID 2732;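 active = compounds that reduced the stress-induced luciferase reporter signal by more than about 70% of percent inhibition, limit read from the data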;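 also: 0% = tunicamycin plus vehicle and 100% = wells without tunicamycin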
M18AAP inhibitor: blocks P. falciparum M18 aspartyl aminopeptidase; hit rate 1.2% among 290,000; inhibition, % at 7.35 µM; recombinant PfM18AAP, H-Glu-NHMec fluorogenic cleavage;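 active = inhibition above the campaign mean inhibition over all tested compounds plus 3 SD, cut at about 28% in these data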;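 also: 0% = plate median of test compound wells and 100% = 2 mM ZnCl2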
CHOP UPR activ: activators of apoptotic arm of unfolded protein response (CHOP). CHO-CHOP luciferase reporter, UPR activation, luminescence; percent of tunicamycin response over DMSO baseline. activation, % at 10 µM. hit rate 0.34% among 330,000;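 active = at 10 µM dose, activation of 40% or more, normalized to positive control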;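 also: 100% = tunicamycin at 10 µg/mL and 0% = DMSO alone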
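Test system: CHO-CHOP cells, stable luciferase reporter of PERK-eIF2a-CHOP signalling | Quantity: 500 CHO-CHOP cells per well | Buffer or medium: F12 plus 10% serum | Compound dosing: 10 µM single point, 0.5% DMSO | Schedule: 6 h compound treatment, 37 °C | Signal: Luciferase luminescence | Control set: Tunicamycin high control, DMSO low control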
UPR XBP1 act: activators of adaptive arm of unfolded protein response (XBP1) | CHO-XBP1 luciferase reporter, IRE1-XBP1 UPR activation, luminescence; percent of tunicamycin response, DMSO as zero | activation, % at 20 µM | hit rate 0.33% among 330,000 | AID 463104;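 active = versus positive control, 20 µM dose yields 30% or more activation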;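 also: 100% = tunicamycin at 10 µg/mL and 0% = DMSO only wells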
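incubation = overnight seeding at 37 °C, 6 h compound treatment at 37 °C | assay system = CHO-XBP1 cells stably carrying IRE1-XBP1-driven luciferase reporter | input = 1000 cells per well | detection = luciferase luminescence | dosing = single point, 20 µM final compound, 1% DMSO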
Active calls of the source: *; · = not tested or not shown.

SMILES | p97 inhibitor | NS3 helicase inh | CHOP inhibitor | M18AAP inhibitor | CHOP UPR activ | UPR XBP1 act
COc1ccc(-c2cc(-c3c(O)c(OC)c4occc4c3OC)[nH]n2)cc1OC | 0.5 | -22.7 | 11.6 | -8.1 | 2.0 | 8.5
O=C(Nc1nc(-c2ccccc2)cs1)C1CCCCN1S(=O)(=O)c1ccc(Cl)cc1 (stereo unspecified) | 6.3 | 4.7 | 70.3* | 3.1 | -0.1 | 6.7
CCCn1ccnc1SCC(=O)Nc1c(C)n(C)n(-c2ccccc2)c1=O | · | · | · | · | 0.1 | 2.3
CC(C)=CC(=O)OCC(=O)Nc1ccc(Cl)cn1 | -0.3 | 8.1 | 75.3* | 6.3 | -2.2 | 3.4
Cc1ccc(CONC(=O)c2ccc([N+](=O)[O-])cc2)cc1 | · | · | · | · | 2.1 | 3.5
CC(C)CCNc1nc2c(c(=O)n(Cc3cccc(F)c3)c(=O)n2C)n1C | 1.0 | -0.6 | 70.8* | -2.5 | 1.1 | -0.7
CCOP(=O)(OCC)c1nc(/C=C/c2ccccc2)oc1NCc1ccc(OC)cc1 | -7.4 | -13.5 | 76.5* | -10.1 | -1.1 | -0.8
Cc1cc2cc3c(=O)[nH]c(=O)[nH]c3nc2cc1C | 2.4 | 5.0 | -24.2 | 1.3 | 0.1 | 1.7
COc1ccc(/C(O)=C2/C(=O)C(=O)N(c3ccccn3)C2c2ccc(OC)cc2)cc1 (stereo unspecified) | · | 5.0 | · | 3.2 | -0.5 | -0.1
CCOC(=O)C1CCCN(C2=NC(=O)/C(=C/c3ccc(OC)cc3)S2)C1 (stereo unspecified) | · | 12.5 | · | 0.3 | 1.7 | -4.3
CC(=O)c1ccc(S(=O)(=O)NCCC(=O)NC2CCN(Cc3ccccc3)CC2)cc1 | · | · | · | · | -1.2 | -2.9
Cc1ccccc1-c1nc(S(=O)(=O)c2ccc(Cl)cc2)c(NCCN2CCOCC2)o1 | -5.1 | -23.2 | 89.9* | -4.5 | -0.3 | -2.1
CCOC(=O)c1nnn(-c2nonc2-n2cccc2)c1CN1CCCCC1 | -3.0 | -3.3 | 86.6* | -11.3 | 3.6 | 0.7
CCOC(=O)c1c(-c2ccc(-c3ccccc3)cc2)csc1NC(=O)C1C2CCC(O2)C1C(=O)O (stereo unspecified) | -2.1 | 18.8 | 87.6* | -4.3 | -0.6 | -2.5
CC(C)(C)C(=O)/C(C#N)=C/c1cccs1 | -2.1 | 1.0 | 15.9 | -1.3 | -0.4 | -1.6
O=C(CSc1nnc(C23CC4CC(CC(C4)C2)C3)o1)Nc1ccc(N2CCOCC2)c(Cl)c1 | 0.9 | -6.5 | 75.6* | -11.3 | 1.7 | -1.6
Cc1cccc(N2CCN(C(=O)Cc3cn(C)c4ccccc34)CC2)c1C | -5.3 | 0.8 | 82.3* | -0.1 | -0.4 | 0.0
Nc1cc(=O)[nH]c2nnc(SCC(=O)Nc3cccc4ccccc34)n12 | · | 6.5 | · | 3.3 | -2.0 | -2.5
CC(C)(C)c1ccc(C(=O)OCC(=O)Nc2sc3c(c2C#N)CCC3)cc1 | 3.9 | 5.2 | 90.2* | 0.1 | 0.0 | -2.9
Cc1cc(NC(=O)CSc2nnc(C)n2-c2ccccc2C)no1 | 0.1 | 4.9 | 6.8 | 1.6 | -0.5 | -0.5
COc1cccc(NCc2cc(=O)oc3cc(C)c(O)cc23)c1 | · | -15.6 | · | 3.7 | 1.4 | -3.4
CC(C)(C)c1[nH]nc2c1C(C1C=CCCC1)C(C#N)=C(N)O2 (stereo unspecified) | -0.8 | -12.8 | 82.5* | 1.9 | -2.0 | 1.1
COc1ccc(CNC(=O)CCCCCNC(=O)N2CCn3c2nc2ccccc23)cc1 | · | 0.8 | · | 0.4 | -0.9 | -4.6
CCCC(=O)Nc1ccc2oc(-c3ccncc3)nc2c1 | 0.7 | -1.7 | -21.8 | -2.9 | 1.1 | 2.6
CC1CC(=O)N(CC(=O)NCc2ccccc2)c2ccccc2S1(=O)=O (stereo unspecified) | · | -2.9 | · | 1.9 | 1.0 | 0.5
SMILES | p97 inhibitor | NS3 helicase inh | CHOP inhibitor | M18AAP inhibitor | CHOP UPR activ | UPR XBP1 act
CCOC(=O)c1c(C)nc2sc3c(c2c1-c1ccc(OC)cc1)NC(c1ccccc1)NC3=O (stereo unspecified) | 2.3 | -4.8 | 45.8 | 0.1 | -0.4 | 0.2
CC1=NN(C(N)=S)C(=O)C1N=Nc1ccc(O)cc1 (stereo unspecified) | -1.3 | -4.1 | 18.8 | 29.2* | 0.9 | 7.0
COc1ccc2[nH]cc(CCNC(=O)c3ccc4ccccc4n3)c2c1 | · | -2.8 | · | 2.6 | 0.0 | -0.2
O=C(CCCN1C(=O)/C(=C/c2ccccc2Cl)SC1=S)NNC(=O)c1ccc(Cl)cc1Cl | -4.5 | -1.4 | 94.7* | -8.6 | -4.7 | -4.6
COCc1cc(C)nc(NC2CCCCC2)c1C#N | -5.0 | 0.1 | 82.5* | 0.1 | -2.2 | 0.4
Cc1cc2oc(C(=O)NCc3ccccc3)cc(=O)c2cc1C | · | -1.1 | · | 3.7 | -0.6 | 1.7
CN(C)c1ccc(C(=O)c2ccccc2C(=O)O)c(O)c1 | -2.9 | 5.0 | -23.6 | 2.4 | -0.5 | -2.4
Cc1ccc(C2c3c(oc4ccccc4c3=O)C(=O)N2c2nncs2)cc1 (stereo unspecified) | 2.1 | 1.8 | 30.6 | 2.0 | -0.3 | -1.4
Cc1ccc(SCC2(O)CCN(C(=O)c3ccc(Cl)cc3)CC2)cc1 | -8.4 | -3.0 | 82.2* | 10.3 | -1.3 | -2.9
C=CCn1c(C)cc(C(=O)CSc2nc3ccccc3o2)c1C | -8.6 | 24.9 | 73.6* | 14.2 | 0.9 | -3.6
CCCCCn1nc(C(=O)OCc2nc(N)nc(Nc3ccccc3)n2)c2ccccc2c1=O | · | · | · | · | 0.0 | 3.8
Cc1sc2nc(C(C)Sc3n[nH]c(N)n3)[nH]c(=O)c2c1C (stereo unspecified) | 7.6 | 16.2 | 29.8 | 2.3 | 1.2 | 0.0
COc1nnc(-c2ccc(N3CCCCC3)c(NC(=O)C3CCCCC3)c2)c2ccccc12 | -2.6 | 3.9 | 79.6* | 4.5 | 11.2 | -1.8
O=C(O)CCC/C=C\C[C@@H]1[C@@H](/C=C/[C@H](O)C2Cc3ccccc3C2)[C@@H](F)C[C@@H]1O | · | · | -21.3 | · | · | ·
CCOC(=O)c1sc2nc(NC(=O)C(C)(C)C)sc2c1C | 0.4 | -11.0 | 76.8* | -4.7 | 12.1 | 7.8
COc1cccc(-c2nc(N3CCCCC3)c3ccccc3n2)c1O | · | · | · | · | -1.9 | 5.2
O=C(O)c1cccc(S(=O)(=O)Nc2ccc3oc(=O)sc3c2)c1 | 3.4 | 15.4 | -11.0 | 41.5* | -2.1 | -4.0
COc1ccccc1N1CCN(S(=O)(=O)c2ccc(NC(C)=O)cc2)CC1 | · | -8.3 | · | 5.8 | 1.0 | -5.4
Cc1ccc(C)c(S(=O)(=O)NC(C)C(=O)Nc2ccc(-c3nc4ccccc4s3)cc2)c1 (stereo unspecified) | -5.0 | 2.6 | 80.0* | -3.1 | 4.0 | 1.3
CC(C)Oc1ccc(Cl)cc1Nc1nc(NCCO)nc(N2CCCC2)n1 | · | · | · | · | 0.7 | 5.0
COc1ccc2[nH]c(C)c(CCN(Cc3cccs3)C(=S)Nc3ccccc3)c2c1 | -5.2 | -5.4 | 70.1* | 12.4 | 0.6 | -3.0
CCc1ccc(-c2nc(CS(=O)CC(=O)NCc3ccc4c(c3)OCO4)c(C)o2)cc1 (stereo unspecified) | · | 7.5 | · | 10.9 | -0.9 | -4.3
Cc1ccc2nc(-c3ccc(NC(=O)CN(c4ccccc4C)S(C)(=O)=O)cc3)sc2c1 | -2.3 | 0.7 | 70.2* | 1.5 | 5.2 | -4.0
C=CCOc1nc2c(c(=O)n(C)c(=O)n2C)n1Cc1ccc(Cl)cc1 | -1.6 | -5.0 | 81.8* | -11.3 | 7.8 | 1.9
O=[N+]([O-])c1ccc(COc2ccc(-c3[nH]ncc3-c3ccc(Cl)cc3)c(O)c2)cc1 | 4.6 | 11.6 | 81.5* | 4.5 | 2.2 | -0.1
COc1cccc(CNC(=O)C2CCN(S(=O)(=O)c3ccc4c(c3)OCCO4)CC2)c1 | · | -1.1 | · | -7.3 | 2.4 | -3.8
